Compounds with a hit are over-represented: about 1.5% of the library has one in this group of screens.
Rad51 HR inh – Rad51 (human) homologous recombination inhibition; Q06609; hRad51 DNA strand exchange, fluorescence dequenching; inhibition, % at 10 µM; hit rate 0.085% among 200,000;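 active = inhibition above 40% at the single screening dose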
Target sequence (Q06609 whole entry, looked up): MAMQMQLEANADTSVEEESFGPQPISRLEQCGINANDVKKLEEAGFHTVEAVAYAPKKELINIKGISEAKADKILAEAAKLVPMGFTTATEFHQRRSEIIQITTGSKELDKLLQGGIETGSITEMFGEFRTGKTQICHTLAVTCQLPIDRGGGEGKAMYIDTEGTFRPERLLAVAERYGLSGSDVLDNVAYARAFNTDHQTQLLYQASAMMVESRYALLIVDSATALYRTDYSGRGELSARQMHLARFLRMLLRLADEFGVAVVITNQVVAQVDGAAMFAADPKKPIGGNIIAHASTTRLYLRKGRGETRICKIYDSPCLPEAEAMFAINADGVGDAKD
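Assay system: Human Rad51 nucleoprotein filaments preassembled on unlabelled ssDNA | Reagent: Donor/quencher-labelled 47-bp dsDNA substrate | Doses: One concentration, 10 µM final | Times: 37 °C 15-min filament assembly, 30-min compound preincubation, 15-min exchange | Technique: Fluorescein emission 520 nm, excitation 485 nm | Benchmarks: Plate control and blank wells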
bCat nuc transl – beta-catenin nuclear translocation modulation; HeLa beta-catenin nuclear translocation, immunofluorescence imaging; nuclear translocation activity, % at 5 µM; hit rate 0.3% among 190,000; AID 1665;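 active = nuclear translocation activity above 50% at 5 µM, with a well cell count of 50 or more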;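 note: per-cell ratio of nuclear to cytoplasmic median beta-catenin stain intensity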
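Test system: human HeLa cell line; Doses: 5 µM primary, 0.02–20 µM confirmation; Incubation: 24 h compound exposure, 37°C; Detection: beta-catenin immunofluorescence imaging with DAPI; Read-out: beta-catenin nuclear/cytoplasmic ratio, % activation.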
Dynein transport – dynein cargo transport inhibition. z-score, hits read low. 3617.4 mouse cells, GR-EGFP nuclear translocation imaging; test concentration mostly 20 µM; stimulated with dexamethasone, 1 µM; active compounds read low. hit rate 0.47% among 220,000;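 active = plate z-score of nuclear minus cytoplasmic receptor signal below a set negative limit, without overly bright fluorescence or cell loss, cut at about -3.5 in these data, passing the limit was not always enough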;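 note: z-score of nuclear minus cytoplasmic ring GR-EGFP intensity difference per well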
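Buffer or medium: tet-free, stripped-serum medium; Also added: dexamethasone, 1.0 µM final; Technique: high-content fluorescence imaging after fixation; Times: 48 h induction, 1 h compound, 30 min dex at 37 °C; Read-out: per-cell GR-EGFP intensity, nucleus versus surrounding cytoplasmic ring, well-averaged.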
TbHK1 inh – blocks Trypanosoma brucei hexokinase 1 activity. recombinant TbHK1, G6PDH-coupled NADH A340. inhibition, % at 10 µM. hit rate 0.11% among 220,000. AID 1430;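 active = inhibition of 50% or more in the single-dose primary screen; inactive = inhibition below 50%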
MT stabilizer – stabilizes microtubules in HeLa cells; hit rate 0.83% among 200,000; HeLa tubulin immunostaining HCS, 24 h; share of cells brighter than vehicle mean+2SD; % tubulin-high responders, % at 10 µM; AID 2205;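 active = plate Z-score above 3 for both tubulin-high and condensed-nucleus cell shares, with cell loss under 80%, at 10 µM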;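 note: anti alpha tubulin signal scored within the nucleus-defined area of each cell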
Dynein inh conf – dynein cargo transport inhibition, confirmation; shares compounds with Dynein transport; 3617.4 GR-EGFP nuclear translocation imaging, dexamethasone-induced; calls only at 20 µM; hit rate 69% among 1,000; AID 463116;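 active = inhibition of receptor movement into the nucleus at or above a set limit in both runs, with normal cell brightness and cell count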;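 note: dexamethasone at 1 µM final in well for 30 min; nuclear minus cytoplasmic GR-EGFP mean intensity difference in channel 2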
Hits are given with their value; - = inactive; ? = inconclusive; . = not tested or not shown; + = active, no number.

SMILES | Rad51 HR inh | bCat nuc transl | Dynein transport | TbHK1 inh | MT stabilizer | Dynein inh conf
COc1ccc(NC(=O)Cn2nnc(-c3ccccc3NS(=O)(=O)c3ccc(OC)cc3)n2)cc1 | - | . | - | - | - | .
Cc1ccc(S(=O)(=O)N[C@@H](Cc2ccccc2)C(=O)CCl)cc1 | - | - | -4.5 | - | - | -
Cc1ccc(NC(=O)C(=O)NCCOc2ccccc2Cl)cc1 | - | - | - | - | - | .
CCOC(=O)c1[nH]c(C)c(C(=O)N2CCN(c3ccccc3)CC2)c1C | - | - | - | - | - | .
O=C1C(=O)N(CCCn2ccnc2)C(c2cccnc2)/C1=C(/O)c1ccc(F)cc1 (stereo unspecified) | - | - | . | . | . | .
CCOC(=O)COc1ccc2ccccc2c1/C=C/[N+](=O)[O-] | - | - | -4.8 | - | - | +
CCOC(=O)COc1ccc(/C=C/[N+](=O)[O-])c(OCC(=O)OCC)c1 | - | - | -4.8 | - | - | +
COc1ccc(/C=C(/C(=O)c2cccs2)N2C=CC=CC2=C(C#N)C#N)cc1 | - | - | -3.6 | - | - | ?
Cc1nn(-c2ccccc2)c(N)c1N=Nc1cccnc1 | - | - | - | - | - | .
Cc1ccc(-c2csc(NC(=O)CCNC(=O)c3ccc(Cl)cc3)n2)cc1 | . | - | - | - | - | .
Cc1ccc(C(=O)/C=C/c2ccccc2[N+](=O)[O-])cc1 | - | - | -4.67 | - | - | +
Cc1ccc(C)c(NC(=S)N2CCN(Cc3ccccc3)CC2)c1 | - | - | - | - | - | .
CN(C)/C=C(/C(=O)c1ccc(Cl)cc1)S(C)(=O)=O | - | - | - | - | - | .
CCCN1C(=O)/C(=C/C=C2\N(CC)c3ccccc3C2(C)C)SC1=S | - | - | - | - | - | -
COc1ccc(CCNc2cc(=O)[nH]c(N)n2)cc1 | - | - | - | - | - | .
COc1ccc(/C=N/NC(=O)c2[nH]c3ccc(Br)cc3c2-c2ccccc2)c(C(=O)O)c1OC | - | - | - | - | . | .
Nc1c(C(=O)c2ccccc2)sc2nsc(SCCN3CCCC3)c12 | - | - | - | - | . | -
CCn1nnc(NC(=O)COc2ccc([N+](=O)[O-])cc2)n1 | - | - | - | - | . | .
N=c1n(Cc2ccccc2)c2ccccc2n1CC(O)COc1ccc(Cl)cc1Cl (stereo unspecified) | - | - | -3.8 | - | - | -
COc1ccc2c(c1)c1ccc3c(c1n2C)C(=O)C=CC3=O | - | - | -5.77 | - | . | +
C#CC(=O)N(c1ccc(OC)cc1OC)C(C(=O)NC1CCCC1)c1cccs1 (stereo unspecified) | - | - | -4.4 | - | - | +
O=C(c1ccccc1)c1cc(Cl)ccc1N1C(=O)C=CC1=O | - | - | -4.47 | - | - | +
COC(=O)Nc1ccc(S(=O)(=O)Nc2cccc3ccccc23)cc1 | - | - | - | - | - | .
CC(=O)n1nc(-c2ccc(Cl)cc2)nc1NCc1ccco1 | - | . | - | - | - | .
C=CCc1c(C)nc(N)[nH]c1=O | - | - | - | - | - | .
SMILES | Rad51 HR inh | bCat nuc transl | Dynein transport | TbHK1 inh | MT stabilizer | Dynein inh conf
CCOc1cc(/C=C/c2ccc3cccc([N+](=O)[O-])c3n2)cc(Cl)c1O | - | - | - | - | - | .
O=C1CCCCc2sc(Br)c([N+](=O)[O-])c2N1 | . | - | -6.5 | - | . | +
O=C(CSc1nnc(CNc2ccccc2)o1)N1CCCc2ccccc21 | . | . | - | - | - | .
C#CC(=O)N(c1cc(OC)ccc1OC)C(C(=O)NC1CCCC1)c1cccs1 (stereo unspecified) | - | - | -5.1 | - | - | +
O=C(NC1CCCCC1)C(c1cccnc1)N(C(=O)CCl)c1ccc(F)cc1 (stereo unspecified) | - | - | -4.43 | - | - | +
O=C(NCCC1=CCCCC1)c1coc(=O)c(Br)c1 | - | - | -6.03 | - | - | ?
COc1ccc(CCn2c(C)c(C(C)=O)c(C(C)=O)c2C)cc1OC | - | - | - | - | - | .
CC1CCc2cc(F)ccc2N1C(=O)CCl (stereo unspecified) | - | - | -5.4 | - | - | +
Cc1cccc(-n2c(=O)cc(N3CCN(c4ccc(F)cc4)CC3)[nH]c2=O)c1 | - | - | - | - | - | .
COc1ccc(NC(=O)c2cccs2)c([N+](=O)[O-])c1 | - | - | - | - | - | .
COc1cccc(Nc2ncccc2C(=O)NCc2ccccc2)c1 | - | - | - | - | - | -
O=c1[nH]c2ccc(NS(=O)(=O)c3ccc(Cl)cc3)cc2[nH]1 | - | - | - | - | - | .
Cn1c(=O)c2nc(NCc3ccccc3)cnc2n(C)c1=O | . | - | - | - | - | .
Fc1ccccc1Cn1nnc(-c2ccc3c(c2)OCO3)n1 | - | - | - | - | - | .
CCn1cc(C(=O)OCC(=O)Nc2c(C)n(C)n(-c3ccccc3)c2=O)c(=O)c2ccc(C)nc21 | - | - | - | - | - | .
CCOC(=O)c1c(NC(=O)c2ccc(-n3cnnn3)cc2)sc2c1CCCC2 | - | - | - | - | - | .
COc1ccccc1CNC(=O)CN1C(=O)C(C)N(c2ccc(C)cc2)C1=O (stereo unspecified) | - | - | - | - | - | .
CC(C)N1C(=O)/C(=C\c2nc3ccccc3c(=O)n2-c2ccccc2)c2ccccc21 | - | - | -5 | - | - | +
CCCCN1C(=O)/C(=C/C=C2\Oc3ccccc3N2CC)SC1=S | - | - | - | - | - | +
CC(C)N1C(=O)C(Cc2nc3ccccc3c(=O)n2-c2ccccc2)c2ccccc21 (stereo unspecified) | - | - | - | - | - | .
O=C(/C(=C/c1ccc(Cl)cc1)c1nc2ccccc2[nH]1)c1ccccc1 | - | - | -4.7 | - | 47 | +
COc1cc(C(=O)Sc2ccc(C)cc2)cc(OC)c1OC | . | - | -4.42 | - | - | +
CCOc1ccc(/C=C/[N+](=O)[O-])c2ccccc12 | - | - | -3.9 | - | - | -
COC(=O)c1c(O)cc(C(C)(C)C)n(-c2ccccc2)c1=O | - | - | - | - | - | .
Cc1cc(C)n(C(C[N+](=O)[O-])c2ccc(Cl)cc2)n1 (stereo unspecified) | - | - | -5.6 | - | - | -
SMILES | Rad51 HR inh | bCat nuc transl | Dynein transport | TbHK1 inh | MT stabilizer | Dynein inh conf
COc1ccc(/C=N/NC(=O)C2COc3ccccc3O2)cc1OC (stereo unspecified) | . | - | - | - | - | .
CN(C)c1nc(NCc2ccccc2)nc(SCC(=O)Nc2ccccc2)n1 | - | - | - | - | - | .
CCN(CC)Cc1cc(O)c(CN(CC)CC)cc1O | - | - | -4.9 | - | - | +
COc1cc(/C=C(/C(=O)c2cccs2)c2nc3ccccc3[nH]2)cc(OC)c1O | - | . | -4.6 | - | - | +
CC(C)(C)OC(=O)NCCc1nnc(S(=O)(=O)Cc2ccc(Cl)cc2Cl)o1 | . | - | -6.3 | - | - | ?
Cc1ccc(-n2nnnc2CCl)cc1 | - | - | -6.1 | - | - | +
CCOC(=O)C1(C(=O)O)NC(=O)CC1c1ccccc1 (stereo unspecified) | - | . | - | - | - | .
COc1ccccc1-c1cc(C(F)(F)F)nc(S(=O)(=O)CCCC(=O)NC(C)C)n1 | - | - | - | - | - | .

Bioassay records: PubChem, several laboratories
